Among the data in ChEMBL document CHEMBL1681778, “Synthesis and biological evaluation of 2,4-diaminoquinazoline derivatives as novel heat shock protein 90 inhibitors” (Bioorg Med Chem Lett, 2011) are IC50 and inhibition values, retold here.

The source made the active and inactive calls. The rule behind the calls is not given here.

Experiment [1] has as its system DU-145. As to the kind of experiment: Cytotoxicity against human DU145 cells after 2 days by MTT assay. It counts as functional, cell-based. The settings on record: DU-145, 48 h. In outline: (§1)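 Cells grown in RPMI 1640 with 10% heat-inactivated FBS at 37 °C and 5% CO2. Seeded at 3 × 10³ cells/well, then given a range of sample concentrations in duplicate for two days. Read by MTT-type dye and solubilization/stop solution, left overnight at room temperature to dissolve formazan, with OD at 570 nm.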
(Formazan colour is commonly taken as a measure of viable cells.)

Experiment [2] deals with HT-29. As to the kind of experiment: Cytotoxicity against human HT-29 cells after 2 days by MTT assay. The experiment is classed as functional, cell-based. The settings on record: HT-29, 48 h. The procedure, abridged:
as §1

For experiment [3], the system named is HCT-116. As to the kind of experiment: Cytotoxicity against human HCT116 cells after 2 days by MTT assay. The settings on record: HCT-116, 48 h. It counts as functional, cell-based. In outline: as §1
Experiment [4] can be described thus: Cytotoxicity against human A375P cells after 2 days by MTT assay. The experiment is classed as functional, cell-based. The conditions noted are these: 48 h. The procedure, abridged: as §1
The subject of experiment [5] is DU-145. The experiment is described as follows: Cytotoxicity against human DU145 cells at 10 uM after 2 days by MTT assay. It counts as functional. The conditions noted are these: DU-145, 48 h.
Experiment [6] deals with HT-29. As to the kind of experiment: Cytotoxicity against human HT-29 cells at 10 uM after 2 days by MTT assay. The experiment is classed as functional. The conditions noted are these: HT-29, 48 h.
Experiment [7] relates to HCT-116. The experiment is described as follows: Cytotoxicity against human HCT116 cells at 10 uM after 2 days by MTT assay. It counts as functional. The conditions noted are these: HCT-116, 48 h.
A short description of experiment [8]: Cytotoxicity against human A375P cells at 10 uM after 2 days by MTT assay. The experiment is classed as functional. The settings on record: 48 h.
The subject of experiment [9] is MCF7. As to the kind of experiment: Cytotoxicity against human MCF7 cells at 10 uM after 2 days by MTT assay. It counts as functional. The settings on record: MCF7, 48 h.
Experiment [10] concerns MCF7. As to the kind of experiment: Cytotoxicity against human MCF7 cells after 2 days by MTT assay. It counts as functional, cell-based. The settings on record: MCF7, 48 h. In outline: as §1
The target in experiment [11] is T1, Heat shock protein HSP90 (Homo sapiens) (UniProt P07900+P08238). The experiment is described as follows: Inhibition of HSP90 in human MCF7 cells assessed as reduction of Her2 protein level at 5 uM after 24 hrs by Western blotting relative to control. It counts as cell-based. The procedure, abridged: (§2)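 MCF-7 cells seeded at 10⁵ cells/well and grown to 60% confluency. Treated with compounds at 5 µM in 0.4% DMSO for 24 h, with DMSO alone as control. Her2 and Hsp70 levels detected by western blot.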
Background: Immunoblotting shows a protein as a band on a membrane.

Experiment [12] addresses T1, Heat shock protein HSP90 (Homo sapiens). As to the kind of experiment: Inhibition of HSP90 in human MCF7 cells assessed as induction of HSP70 expression at 5 uM after 24 hrs by Western blotting. It counts as cell-based. The procedure, abridged: as §2

Consider `c1coc(CNc2nc(NCCCCN3CCOCC3)nc3ccccc23)c1`, for which the IC50 stood at 6.24 µM in [1], 1.34 µM in [2], 2.1 µM in experiment [3] and 5.23 µM in experiment [4]. Also, the inhibition at 10 µM in [5] was determined as 52.3%; in experiment [6] it was 68.7%; in experiment [7], 79.8%; in [8], 59.2%.
As for `CCCCCNc1nc(NCc2ccco2)c2ccccc2n1`, the IC50 was 11.5 µM in experiment [1] and 6.73 µM in experiment [2].
For `CCCCNc1nc(NCc2ccco2)c2ccccc2n1`, the half-inhibitory concentration (IC50) in experiment [1] was found to be 4.99 µM; in experiment [2], 2.94 µM; in experiment [3], 5.47 µM; in experiment [4], 9.2 µM. Moreover, the inhibition at 10 µM in [5] stood at 89.9%; in experiment [6], 92.3%; in experiment [7] it was 94.8%; in experiment [9] it was 66.7%.
`COc1ccc(Nc2nc(NCc3ccco3)c3cc(F)ccc3n2)cc1`: the IC50 is 11.6 µM in [1], 4.34 µM in experiment [2], 6.15 µM in [3] and 7.66 µM in experiment [4]. Also, the inhibition at 10 µM is 55.4% in experiment [5], 86.2% in experiment [6] and 74% in [7].
With `Clc1cccc(N2CCN(CCCCNc3nc(NCc4ccco4)c4ccccc4n3)CC2)c1Cl`, the IC50 turned out to be 3.87 µM in [1]; 3.37 µM in [2]; 3.2 µM in experiment [3]; 3.75 µM in experiment [4]; 2.97 µM in experiment [10]. The inhibition at 10 µM in experiment [5] was 94.3%; in experiment [6], 94.8%; in experiment [7] it was 94.7%; in experiment [9], 95.8%. For the same compound, the inhibition in [11] is above 50%. The inhibition result in experiment [12] was “Active”.
For `CCCCNc1nc(NCc2ccco2)c2cc(F)ccc2n1`, the IC50 in experiment [1] was determined as 5.91 µM; in experiment [2], 3.04 µM; in experiment [3], 4.31 µM; in experiment [4], 8.48 µM. In addition, the inhibition at 10 µM turned out to be 75.4% in [5], 88.1% in experiment [6] and 87.8% in experiment [7].
As to `CN(C)CCNc1nc(NCc2ccco2)c2ccccc2n1`, the inhibition at 10 µM in experiment [5] was 20%; in experiment [6], 21.7%.
On to `Cc1cccc(N2CCN(CCCCNc3nc(NCc4ccco4)c4ccccc4n3)CC2)c1C`, for which the concentration for half-maximal inhibition (IC50) in [1] was 1.07 µM; in [2] it was 0.86 µM; in experiment [3], 0.84 µM; in [4], 3.9 µM; in [10] it was 3.14 µM. For the same compound, the inhibition at 10 µM in [5] came to 93.6%; in experiment [6], 94.2%; in [7] it was 94.3%; in experiment [9], 95.8%. Also, the inhibition in experiment [11] is above 50%. The inhibition result in experiment [12] is “Active”.
Consider `Clc1cccc(N2CCN(CCCNc3nc(NCc4ccco4)c4ccccc4n3)CC2)c1Cl`, for which the IC50 turned out to be 3.71 µM in experiment [1]; 3.37 µM in experiment [2]; 3.36 µM in experiment [3]; 3.36 µM in experiment [4]; 2.98 µM in experiment [10]. In addition, the inhibition at 10 µM in [5] is 93.2%; in [6], 94.1%; in experiment [7] it was 94.5%; in experiment [9], 95.8%. In experiment [11], the inhibition is above 50%. The inhibition result in [12] was “Active”.
For the compound `Fc1ccc2nc(NCCCCN3CCN(c4cccc(Cl)c4Cl)CC3)nc(NCc3ccco3)c2c1`, the concentration for half-maximal inhibition (IC50) was found to be 0.67 µM in experiment [1], 0.39 µM in experiment [2], 0.52 µM in experiment [3] and 2.65 µM in experiment [4]. Further, the inhibition at 10 µM in [5] worked out at 95.5%; in experiment [6], 96.3%; in experiment [7], 97.1%; in experiment [8] it was 97.3%.
On to `c1coc(CNc2nc(NCCN3CCOCC3)nc3ccccc23)c1`, for which the IC50 in experiment [10] worked out at 2.12 µM. Also, 10 µM produced 95.8% inhibition in experiment [9].
Turning to `Fc1ccc2nc(NCCN3CCOCC3)nc(NCc3ccco3)c2c1`, the inhibition at 10 µM in experiment [5] came out at 27.8%; in experiment [6], 9.68%; in [7], 12.8%; in experiment [8] it was 28.6%.
Regarding `c1coc(CNc2nc(NCCCN3CCOCC3)nc3ccccc23)c1`, the 50% inhibitory concentration (IC50) was determined as 79.9 µM in experiment [1] and 23.9 µM in [2].
`COc1ccc(Nc2nc(NCc3ccco3)c3ccccc3n2)cc1`: the 50% inhibitory concentration (IC50) is 35 µM in experiment [1] and 12.2 µM in experiment [2]. Also, the inhibition at 10 µM in experiment [9] is 64.5%.
In the case of `Fc1ccc2nc(NCCCCN3CCOCC3)nc(NCc3ccco3)c2c1`, the half-maximal inhibitory concentration (IC50) came to 6.46 µM in [1], 1.36 µM in [2], 2.14 µM in [3] and 4.44 µM in experiment [4]. Besides, the inhibition at 10 µM turned out to be 57.6% in experiment [5], 76.8% in [6], 82% in experiment [7] and 62% in [8].
Take `Cc1cccc(N2CCN(CCCCNc3nc(NCc4ccco4)c4cc(F)ccc4n3)CC2)c1C`: the IC50 in [1] worked out at 3.32 µM; in experiment [2], 1.83 µM; in [3] it was 0.82 µM; in experiment [4] it was 3.28 µM; in experiment [10] it was 3.13 µM. Further, the inhibition at 10 µM amounted to 93.4% in experiment [5]; 96.1% in experiment [6]; 97.4% in experiment [7]; 97.5% in experiment [8]; 97.7% in [9]. Further, the inhibition in experiment [11] was below 50%. The inhibition entry in experiment [12] is “Active”.
With `CCN(CC)CCNc1nc(NCc2ccco2)c2ccccc2n1`, the IC50 in experiment [1] was above 100 µM; in experiment [2] it was 11.3 µM; in [3], 25.9 µM; in [4] it was 34.9 µM. In addition, the figures for the inhibition at 10 µM in [5], in experiment [6] and in [7] were 28.5%, 75.1% and 62.6%, respectively.
Regarding `Cc1cccc(N2CCN(CCCNc3nc(NCc4ccco4)c4ccccc4n3)CC2)c1C`, the half-inhibitory concentration (IC50) was determined as 0.93 µM in experiment [1]; 0.84 µM in experiment [2]; 0.77 µM in experiment [3]; 3.04 µM in [4]; 3.31 µM in experiment [10]. Further, the inhibition at 10 µM in [5] stood at 91.5%; in experiment [6] it was 94%; in [7] it was 93.2%; in experiment [9], 95.9%. In addition, the inhibition in [11] was below 50%. Further, the inhibition result in experiment [12] was “Active”.
`CCN(CC)CCNc1nc(NCc2ccco2)c2cc(F)ccc2n1`: the inhibition at 10 µM in experiment [5] amounted to 26.6%; in experiment [6], 27.5%; in experiment [7], 26.4%; in [8], 7.67%.
In the case of `Fc1ccc2nc(NCCN3CCN(c4cccc(Cl)c4Cl)CC3)nc(NCc3ccco3)c2c1`, the half-maximal inhibitory concentration (IC50) in experiment [3] worked out at 1.01 µM; in experiment [4] it was 2.42 µM. The inhibition at 10 µM in experiment [9] was 95.5%.
Take `CCCCNc1nc(NCc2ccco2)c2cccc(F)c2n1`: the half-inhibitory concentration (IC50) in [3] turned out to be 1.33 µM; in experiment [4], 2.63 µM. In experiment [9], this compound returned an inhibition at 10 µM of 87%.
In the case of `Cc1cccc(N2CCN(CCCNc3nc(NCc4ccco4)c4cc(F)ccc4n3)CC2)c1C`, the half-inhibitory concentration (IC50) amounted to 2.66 µM in experiment [1], 1.05 µM in experiment [2], 1.14 µM in [3] and 2.83 µM in experiment [4]. In addition, the inhibition at 10 µM in experiment [5] is 95.9%; in experiment [6], 96.7%; in experiment [7], 97.3%; in experiment [8], 97.6%.
For the compound `CCCCCNc1nc(NCc2ccco2)c2cc(F)ccc2n1`, the IC50 amounted to 7.24 µM in experiment [1], 4.03 µM in experiment [2], 4.1 µM in experiment [3] and 7.34 µM in [4]. In addition, the inhibition at 10 µM is 83.6% in experiment [5], 94.2% in [7] and 94.4% in [9].
Turning to `Fc1ccc2nc(NCCCN3CCOCC3)nc(NCc3ccco3)c2c1`, the IC50 was above 100 µM in [1], 9.32 µM in experiment [2], 25.3 µM in experiment [3] and 22.5 µM in [4]. Moreover, the inhibition at 10 µM in experiment [5] is 26.7%; in experiment [6] it was 83.1%; in experiment [7], 52.1%.
For `CN(C)CCCNc1nc(NCc2ccco2)c2ccccc2n1`, the half-maximal inhibitory concentration (IC50) was found to be 51 µM in experiment [1] and 4.45 µM in experiment [2].
As for `c1coc(CNc2nc(NCCCN3CCCC3)nc3ccccc23)c1`, the IC50 came to 35.3 µM in experiment [1], 6.01 µM in experiment [2], 16.1 µM in experiment [3] and 19.4 µM in experiment [4]. Also, the inhibition at 10 µM in [5] worked out at 40.1%; in [6], 87.5%; in experiment [7], 67.5%.
For `COc1cccc2c1C(=O)c1c(O)c3c(c(O)c1C2=O)C[C@@](O)(C(=O)CO)C[C@@H]3O[C@H]1C[C@H](N)[C@H](O)[C@H](C)O1` [DOXORUBICIN], the concentration for half-maximal inhibition (IC50) in experiment [2] amounted to 0.82 µM.

Broadly, the IC50 is the concentration that gives 50% inhibition. A lower IC50 goes with greater potency in that assay. As a reminder, the inhibition is the share of the control response that was lost under treatment.
